Measurements published in ChEMBL document CHEMBL1157314, “Antibacterial, partially acetylated oligorhamnosides from Cleistopholis patens” (2006).

Assays:
Assay type in all cases: functional
[1] = system: Staphylococcus aureus; assay: Antibacterial activity against methicillin-resistant Staphylococcus aureus ATCC 33591 after 24 hrs by broth microdilution method; conditions: ATCC 33591, 24 h
How it was run: (§1)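 Broth microdilution following NCCLS M7-A6 (2003), with inoculum at the recommended densities. Isolates were placed into panel wells with an autoinoculator and grown in cation-adjusted Mueller-Hinton broth at 35°C in ambient air for overnight to 24 h. Panels were read by eye, and the MIC was taken as no visible growth.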

[2] = system: Staphylococcus aureus; assay: Antibacterial activity against methicillin-resistant Staphylococcus aureus 78-13607A after 24 hrs by broth microdilution method; how it was run: as §1
[3] = system: Enterococcus faecalis; assay: Antibacterial activity against linezolid-resistant Enterococcus faecalis 15-5341 isolate after 24 hrs by broth microdilution method; how it was run: as §1
[4] = system: Streptococcus pneumoniae; assay: Antibacterial activity against erythromycin and clindamycin-resistant Streptococcus pneumoniae 4-38B isolate after 24 hrs by broth microdilution method; how it was run: as §1
[5] = system: Streptococcus pneumoniae; assay: Antibacterial activity against penicillin-resistant Streptococcus pneumoniae 33-50B isolate after 24 hrs by broth microdilution method; how it was run: as §1
[6] = system: Bacillus cereus; assay: Antibacterial activity against Bacillus cereus 24-59A isolate after 24 hrs by broth microdilution method
[7] = system: Enterococcus faecium; assay: Antibacterial activity against vancomycin-resistant Enterococcus faecium 103-1232D isolate with vanB phenotype after 24 hrs by broth microdilution method; how it was run: as §1
[8] = system: Staphylococcus; assay: Antibacterial activity against quinupristin/dalfopristin-resistant coagulase negative Staphylococcus 90-10840A isolate after 24 hrs by broth microdilution method; how it was run: as §1
[9] = system: Staphylococcus aureus; assay: Antibacterial activity against oxacillin-susceptible Staphylococcus aureus ATCC 29213 after 24 hrs by broth microdilution method; conditions: ATCC 29213, 24 h; how it was run: as §1
[10] = system: Staphylococcus aureus; assay: Antibacterial activity against oxacillin-resistant Staphylococcus aureus ATCC 33591 after 24 hrs by broth microdilution method; conditions: ATCC 33591, 24 h; how it was run: as §1
[11] = system: Corynebacterium jeikeium; assay: Antibacterial activity against Corynebacterium jeikeium 15-196A isolate after 24 hrs by broth microdilution method
How it was run: (§2)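 Broth microdilution following NCCLS M7-A6 (2003) inocula; isolates transferred aseptically into panel wells with an autoinoculator; cation-adjusted Mueller-Hinton broth; incubated overnight to 24 h at 35°C in ambient air; panels read by eye, MIC taken as lowest concentration with no visible growth.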

[12] = system: Streptococcus; assay: Antibacterial activity against erythromycin-resistant and clindamycin-susceptible beta-haemolytic sStreptococcus 109-820D isolate after 24 hrs by broth microdilution method; how it was run: as §1
[13] = system: Streptococcus; assay: Antibacterial activity against multidrug-resistant viridans group Streptococcus 58-1602D isolate after 24 hrs by broth microdilution method; how it was run: as §1
[14] = system: Streptococcus; assay: Antibacterial activity against levafloxacin-resistant viridans group Streptococcus 107-6380A isolate after 24 hrs by broth microdilution method; how it was run: as §1
[15] = system: Enterococcus faecalis; assay: Antibacterial activity against gentamycin and streptomycin-resistant Enterococcus faecalis 39-11D isolate after 24 hrs by broth microdilution method; how it was run: as §1
[16] = system: Bacillus sp.; assay: Antibacterial activity against erythromycin-resistant Bacillus sp. 32-2406A isolate after 24 hrs by broth microdilution method; conditions: Bacillus sp. (in: firmicutes); how it was run: as §1
[17] = system: Streptococcus; assay: Antibacterial activity against linezolid-resistant viridans group Streptococcus 27-2832A isolate after 24 hrs by broth microdilution method; how it was run: as §1
[18] = system: Streptococcus mitis; assay: Antibacterial activity against penicillin-resistant Streptococcus mitis 61-2900C isolate after 24 hrs by broth microdilution method; how it was run: as §1
[19] = system: Streptococcus pneumoniae; assay: Antibacterial activity against penicillin-intermediate resistant Streptococcus pneumoniae ATCC 49619 after 24 hrs by broth microdilution method; conditions: ATCC 49619, 24 h; how it was run: as §1
[20] = system: Staphylococcus aureus; assay: Antibacterial activity against mupirocin-resistant Staphylococcus aureus 4-90A isolate after 24 hrs by broth microdilution method; how it was run: as §1
[21] = system: Corynebacterium sp.; assay: Antibacterial activity against rifampin-resistant Corynebacterium sp. 58-9161A isolate after 24 hrs by broth microdilution method; how it was run: as §1
[22] = system: Corynebacterium sp.; assay: Antibacterial activity against streptomycin-resistant Corynebacterium sp. 61-5454A isolate after 24 hrs by broth microdilution method; how it was run: as §1
[23] = system: Streptococcus; assay: Antibacterial activity against mupirocin-resistant viridans group sStreptococcus 32-2395A isolate after 24 hrs by broth microdilution method; how it was run: as §1
[24] = system: Streptococcus; assay: Antibacterial activity against levofloxacin-resistant beta-haemolytic sStreptococcus 19-756A isolate after 24 hrs by broth microdilution method; how it was run: as §1
[25] = system: Staphylococcus; assay: Antibacterial activity against mupirocin-resistant coagulase negative Staphylococcus 63-18A isolate after 24 hrs by broth microdilution method; how it was run: as §1
[26] = system: Bacillus sp.; assay: Antibacterial activity against tetracycline-resistant Bacillus sp. 107-1461D isolate after 24 hrs by broth microdilution method; conditions: Bacillus sp. (in: firmicutes); how it was run: as §1
[27] = system: Staphylococcus; assay: Antibacterial activity against coagulase negative linezolid-resistant Staphylococcus 82-1645A isolate after 24 hrs by broth microdilution method; how it was run: as §1
[28] = system: Enterococcus faecium; assay: Antibacterial activity against linezolid-resistant Enterococcus faecium 11-4103A isolate after 24 hrs by broth microdilution method; how it was run: as §1
[29] = system: Corynebacterium sp.; assay: Antibacterial activity against doxycyclin-resistant Corynebacterium sp. 105-1513C isolate after 24 hrs by broth microdilution method; how it was run: as §1
[30] = system: Streptococcus pneumoniae; assay: Antibacterial activity against erythromycin-resistant and clindamycin-susceptible Streptococcus pneumoniae 35-405B isolate after 24 hrs by broth microdilution method; how it was run: as §1
[31] = system: Streptococcus pneumoniae; assay: Antibacterial activity against levofloxacin-resistant Streptococcus pneumoniae 2-2784A isolate after 24 hrs by broth microdilution method; how it was run: as §1
[32] = system: Streptococcus pneumoniae; assay: Antibacterial activity against multidrug resistant Streptococcus pneumoniae 68-2307B isolate after 24 hrs by broth microdilution method; how it was run: as §1
[33] = system: Pseudomonas aeruginosa; assay: Antibacterial activity against sPseudomonas aeruginosa ATCC 27853 after 24 hrs by broth microdilution method; conditions: ATCC 27853, 24 h; how it was run: as §2
[34] = system: Escherichia coli; assay: Antibacterial activity against sEscherichia coli ATCC 25922 after 24 hrs by broth microdilution method; conditions: ATCC 25922, 24 h; how it was run: as §2
[35] = system: Enterococcus faecalis; assay: Antibacterial activity against ampicillin and vancomycin-susceptible Enterococcus faecalis ATCC 29212 after 24 hrs by broth microdilution method; conditions: ATCC 29212, 24 h; how it was run: as §1
[36] = system: Enterococcus faecium; assay: Antibacterial activity against ampicillin and vancomycin-resistant Enterococcus faecium 24-45A isolate after 24 hrs by broth microdilution method; how it was run: as §1
[37] = system: Staphylococcus aureus; assay: Antibacterial activity against quinupristin/dalfopristin-resistant Staphylococcus aureus 300-12053A isolate after 24 hrs by broth microdilution method; how it was run: as §1
[38] = system: Bacillus sp.; assay: Antibacterial activity against trimethoprim/sulfamethaxazole-resistant Bacillus sp. 67-1057A isolate after 24 hrs by broth microdilution method; conditions: Bacillus sp. (in: firmicutes); how it was run: as §1
[39] = system: Staphylococcus haemolyticus; assay: Antibacterial activity against oxacillin-resistant Staphylococcus haemolyticus 107-1240C isolate after 24 hrs by broth microdilution method; how it was run: as §1
[40] = system: Enterococcus faecium; assay: Antibacterial activity against vancomycin-resistant Enterococcus faecium 15-206A isolate with vanA phenotype after 24 hrs by broth microdilution method; how it was run: as §1
[41] = system: Staphylococcus epidermidis; assay: Antibacterial activity against oxacillin-susceptible Staphylococcus epidermidis isolate 12-1788A isolate after 24 hrs by broth microdilution method
[42] = system: Enterococcus faecalis; assay: Antibacterial activity against vancomycin-resistant Enterococcus faecalis 82-876D with vanB phenotype isolate after 24 hrs by broth microdilution method; how it was run: as §1
[43] = system: Streptococcus pyogenes; assay: Antibacterial activity against erythromycin-resistant Streptococcus pyogenes 91-8747 isolate after 24 hrs by broth microdilution method; how it was run: as §1
[44] = system: Staphylococcus aureus; assay: Antibacterial activity against linezolid-resistant Staphylococcus aureus 106-12591A isolate after 24 hrs by broth microdilution method; how it was run: as §1
[45] = system: Streptococcus; assay: Antibacterial activity against erythromycin and clindamycin-resistant beta-haemolytic sStreptococcus 91-526D isolate after 24 hrs by broth microdilution method; how it was run: as §1
[46] = system: Enterococcus faecium; assay: Antibacterial activity against quinupristin/dalfopristin-resistant Enterococcus faecium 65-1208A isolate after 24 hrs by broth microdilution method; how it was run: as §1
[47] = system: Enterococcus faecalis; assay: Antibacterial activity against vancomycin-resistant Enterococcus faecalis 48-22D isolate with vanA phenotype after 24 hrs by broth microdilution method; how it was run: as §1

Measured: MIC

O=C(O)c1cn(C2CC2)c2cc(N3CCNCC3)c(F)cc2c1=O [CIPROFLOXACIN]
0.5 µg/mL: [1]
> 4 µg/mL: [2]

CCCCCCCCCCCCO[C@@H]1O[C@@H](C)[C@H](O[C@@H]2O[C@@H](C)[C@H](OC(C)=O)[C@@H](O[C@@H]3O[C@@H](C)[C@H](OC(C)=O)[C@@H](O)[C@H]3OC(C)=O)[C@H]2O)[C@@H](O)[C@H]1O
> 32 µg/mL: [11] | [33] | [34]
8 µg/mL: [5] | [1] | [18] | [19] | [21] | [22] | [2] | [29] | [43]
4 µg/mL: [4] | [12] | [13] | [14] | [17] | [23] | [24] | [30] | [31] | [32] | [35] | [39] | [41] | [45]
2 µg/mL: all other assays above

CCCCCCCCCCCCO[C@@H]1O[C@@H](C)[C@H](O[C@@H]2O[C@@H](C)[C@H](OC(C)=O)[C@@H](O[C@@H]3O[C@@H](C)[C@H](OC(C)=O)[C@@H](O[C@@H]4O[C@@H](C)[C@H](OC(C)=O)[C@@H](O)[C@H]4O)[C@H]3OC(C)=O)[C@H]2O)[C@@H](O)[C@H]1O
16 µg/mL: [21] | [22] | [29]
4 µg/mL: [4] | [5] | [9] | [12] | [13] | [14] | [17] | [18] | [19] | [23] | [24] | [30] | [32] | [43] | [45]
32 µg/mL: [11] | [39]
> 32 µg/mL: [8] | [25] | [27] | [33] | [34] | [41]
> 2 µg/mL: [20]
0.5 µg/mL: [1]
1 µg/mL: [2]
not listed: [31]
2 µg/mL: all other assays above
